{
  "source": "ChEMBL document CHEMBL1629601",
  "about": "“In vitro susceptibility of field isolates of Leishmania donovani to Miltefosine and amphotericin B: correlation with sodium antimony gluconate susceptibility and implications for treatment in areas of endemicity” (2009)",
  "type_in_all_cases": "functional",
  "key": {"Leishmania donovani [1]": {"tested_on": "Leishmania donovani", "experiment": "Antimicrobial activity against Leishmania donovani K59M20 promastigote", "details": "read-out: ED50 (the source's name)"}, "Leishmania donovani [2]": {"tested_on": "Leishmania donovani", "experiment": "Antimicrobial activity against Leishmania donovani K509 promastigote", "details": "read-out: ED50 (the source's name)"}, "Leishmania donovani [3]": {"tested_on": "Leishmania donovani", "experiment": "Decrease in LdRoS3 gene expression in Leishmania donovani K135 by RT-PCR method", "procedure,_shortened": "(§1)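 VL field isolates of L. donovani. Transcript levels of LdMT or LdRos3 were measured by real-time RT-PCR with SYBR green and analysed by the 2−ΔΔCt method. The expression index is the ratio of gene expression to that of the standard L. donovani strain LdAG83, and a decrease is relative to LdAG83. Values are means of three independent experiments.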"}, "Leishmania donovani [4]": {"tested_on": "Leishmania donovani", "experiment": "Decrease in LdRoS3 gene expression in Leishmania donovani K132 by RT-PCR method", "procedure,_shortened": "as §1"}, "Leishmania donovani [5]": {"tested_on": "Leishmania donovani", "experiment": "Antimicrobial activity against Leishmania donovani K509 amastigote", "details": "read-out: ED50 (the source's name)"}, "Leishmania donovani [6]": {"tested_on": "Leishmania donovani", "experiment": "Antimicrobial activity against Leishmania donovani K133 amastigote", "details": "read-out: ED50 (the source's name)"}, "Leishmania donovani [7]": {"tested_on": "Leishmania donovani", "experiment": "Decrease in LdMT gene expression in Leishmania donovani K59 by RT-PCR method", "procedure,_shortened": "as §1"}, "Leishmania donovani [8]": {"tested_on": "Leishmania donovani", "experiment": "Antimicrobial activity against Leishmania donovani K417 promastigote", "details": "read-out: ED50 (the source's name)"}, "Leishmania donovani [9]": {"tested_on": "Leishmania donovani", "experiment": "Antimicrobial activity against Leishmania donovani K131 promastigote", "details": "read-out: ED50 (the source's name)"}, "Leishmania donovani [10]": {"tested_on": "Leishmania donovani", "experiment": "Antimicrobial activity against Leishmania donovani K251 promastigote", "details": "read-out: ED50 (the source's name)"}, "Leishmania donovani [11]": {"tested_on": "Leishmania donovani", "experiment": "Antimicrobial activity against Leishmania donovani LdAG83 amastigote", "details": "read-out: ED50 (the source's name)"}, "Leishmania donovani [12]": {"tested_on": "Leishmania donovani", "experiment": "Antimicrobial activity against Leishmania donovani K435 amastigote", "details": "read-out: ED50 (the source's name)"}, "Leishmania donovani [13]": {"tested_on": "Leishmania donovani", "experiment": "Decrease in LdRoS3 gene expression in Leishmania donovani K59M20 by RT-PCR method", "procedure,_shortened": "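MIL-resistant M20 parasites were generated by raising the MIL concentration stepwise up to 20 μg/ml. LdMT or LdRos3 expression was quantified by real-time RT-PCR (SYBR green, 2−ΔΔCt method) and reported as an expression index, the ratio to the standard strain LdAG83. A decrease is relative to LdAG83. Values are means of three independent experiments.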"}, "Leishmania donovani [14]": {"tested_on": "Leishmania donovani", "experiment": "Antimicrobial activity against Leishmania donovani K417M20 amastigote", "details": "read-out: ED50 (the source's name)"}, "Leishmania donovani [15]": {"tested_on": "Leishmania donovani", "experiment": "Antimicrobial activity against Leishmania donovani K439 promastigote", "details": "read-out: ED50 (the source's name)"}, "Leishmania donovani [16]": {"tested_on": "Leishmania donovani", "experiment": "Decrease in LdMT gene expression in Leishmania donovani K132 by RT-PCR method", "procedure,_shortened": "(§2)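 LdMT transcript levels were measured by real-time RT-PCR with SYBR green and analysed by the 2−ΔΔCt method. They are expressed as an expression index, the ratio relative to reference strain LdAG83, and are the mean of three independent experiments.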"}, "Leishmania donovani [17]": {"tested_on": "Leishmania donovani", "experiment": "Antimicrobial activity against Leishmania donovani K417M20 promastigote", "details": "read-out: ED50 (the source's name)"}, "Leishmania donovani [18]": {"tested_on": "Leishmania donovani", "experiment": "Decrease in LdRoS3 gene expression in Leishmania donovani K216 by RT-PCR method", "procedure,_shortened": "as §1"}, "Leishmania donovani [19]": {"tested_on": "Leishmania donovani", "experiment": "Antimicrobial activity against Leishmania donovani K481 amastigote", "details": "read-out: ED50 (the source's name)"}, "Leishmania donovani [20]": {"tested_on": "Leishmania donovani", "experiment": "Antimicrobial activity against Leishmania donovani K417 amastigote", "details": "read-out: ED50 (the source's name)"}, "Leishmania donovani [21]": {"tested_on": "Leishmania donovani", "experiment": "Decrease in LdMT gene expression in Leishmania donovani K417 by RT-PCR method", "procedure,_shortened": "as §1"}, "Leishmania donovani [22]": {"tested_on": "Leishmania donovani", "experiment": "Decrease in LdRoS3 gene expression in Leishmania donovani K133 by RT-PCR method", "procedure,_shortened": "as §1"}, "Leishmania donovani [23]": {"tested_on": "Leishmania donovani", "experiment": "Decrease in LdRoS3 gene expression in Leishmania donovani K498 by RT-PCR method", "procedure,_shortened": "as §1"}, "Leishmania donovani [24]": {"tested_on": "Leishmania donovani", "experiment": "Decrease in LdRoS3 gene expression in Leishmania donovani K59 by RT-PCR method", "procedure,_shortened": "as §1"}, "Leishmania donovani [25]": {"tested_on": "Leishmania donovani", "experiment": "Decrease in LdMT gene expression in Leishmania donovani K135 by RT-PCR method", "procedure,_shortened": "as §2"}, "Leishmania donovani [26]": {"tested_on": "Leishmania donovani", "experiment": "Antimicrobial activity against Leishmania donovani K111 promastigote", "details": "read-out: ED50 (the source's name)"}, "Leishmania donovani [27]": {"tested_on": "Leishmania donovani", "experiment": "Decrease in LdMT gene expression in Leishmania donovani K498 by RT-PCR method", "procedure,_shortened": "as §1"}, "Leishmania donovani [28]": {"tested_on": "Leishmania donovani", "experiment": "Antimicrobial activity against Leishmania donovani K498 amastigote", "details": "read-out: ED50 (the source's name)"}, "Leishmania donovani [29]": {"tested_on": "Leishmania donovani", "experiment": "Decrease in LdRoS3 gene expression in Leishmania donovani K131 by RT-PCR method", "procedure,_shortened": "as §1"}, "Leishmania donovani [30]": {"tested_on": "Leishmania donovani", "experiment": "Decrease in LdMT gene expression in Leishmania donovani K429 by RT-PCR method", "procedure,_shortened": "as §1"}, "Leishmania donovani [31]": {"tested_on": "Leishmania donovani", "experiment": "Decrease in LdRoS3 gene expression in Leishmania donovani K80 by RT-PCR method", "procedure,_shortened": "as §1"}, "Leishmania donovani [32]": {"tested_on": "Leishmania donovani", "experiment": "Antimicrobial activity against Leishmania donovani K216 promastigote", "details": "read-out: ED50 (the source's name)"}, "Leishmania donovani [33]": {"tested_on": "Leishmania donovani", "experiment": "Antimicrobial activity against Leishmania donovani K429 amastigote", "details": "read-out: ED50 (the source's name)"}, "Leishmania donovani [34]": {"tested_on": "Leishmania donovani", "experiment": "Antimicrobial activity against Leishmania donovani K149 promastigote", "details": "read-out: ED50 (the source's name)"}, "Leishmania donovani [35]": {"tested_on": "Leishmania donovani", "experiment": "Antimicrobial activity against Leishmania donovani K133 promastigote", "details": "read-out: ED50 (the source's name)"}, "Leishmania donovani [36]": {"tested_on": "Leishmania donovani", "experiment": "Decrease in LdRoS3 gene expression in Leishmania donovani K516 by RT-PCR method", "procedure,_shortened": "as §1"}, "Leishmania donovani [37]": {"tested_on": "Leishmania donovani", "experiment": "Decrease in LdMT gene expression in Leishmania donovani K516 by RT-PCR method", "procedure,_shortened": "as §1"}, "Leishmania donovani [38]": {"tested_on": "Leishmania donovani", "experiment": "Antimicrobial activity against Leishmania donovani K439 amastigote", "details": "read-out: ED50 (the source's name)"}, "Leishmania donovani [39]": {"tested_on": "Leishmania donovani", "experiment": "Antimicrobial activity against Leishmania donovani K481 promastigote", "details": "read-out: ED50 (the source's name)"}, "Leishmania donovani [40]": {"tested_on": "Leishmania donovani", "experiment": "Antimicrobial activity against Leishmania donovani K59 amastigote", "details": "read-out: ED50 (the source's name)"}, "Leishmania donovani [41]": {"tested_on": "Leishmania donovani", "experiment": "Antimicrobial activity against Leishmania donovani K192 amastigote", "details": "read-out: ED50 (the source's name)"}},
  "data": [
    {"compound": "CCCCCCCCCCCCCCCCOP(=O)([O-])OCC[N+](C)(C)C", "note": "[MILTEFOSINE]", "values": [
      {"measurement": "EC50", "setting": "Leishmania donovani [1]", "value": "> 15", "unit": "µg/mL"},
      {"measurement": "EC50", "setting": "Leishmania donovani [2]", "value": 1.94, "unit": "µg/mL"},
      {"measurement": "fold change (FC)", "setting": "Leishmania donovani [3]", "value": 1.67},
      {"measurement": "fold change (FC)", "setting": "Leishmania donovani [4]", "value": 55.55},
      {"measurement": "EC50", "setting": "Leishmania donovani [5]", "value": 2.16, "unit": "µg/mL"},
      {"measurement": "EC50", "setting": "Leishmania donovani [6]", "value": 0.93, "unit": "µg/mL"},
      {"measurement": "fold change (FC)", "setting": "Leishmania donovani [7]", "value": 2.84},
      {"measurement": "EC50", "setting": "Leishmania donovani [8]", "value": 1.72, "unit": "µg/mL"},
      {"measurement": "EC50", "setting": "Leishmania donovani [9]", "value": 0.63, "unit": "µg/mL"},
      {"measurement": "EC50", "setting": "Leishmania donovani [10]", "value": 0.4, "unit": "µg/mL"},
      {"measurement": "EC50", "setting": "Leishmania donovani [11]", "value": 0.85, "unit": "µg/mL"},
      {"measurement": "EC50", "setting": "Leishmania donovani [12]", "value": 1.08, "unit": "µg/mL"},
      {"measurement": "fold change (FC)", "setting": "Leishmania donovani [13]", "value": 100},
      {"measurement": "EC50", "setting": "Leishmania donovani [14]", "value": "> 15", "unit": "µg/mL"},
      {"measurement": "EC50", "setting": "Leishmania donovani [15]", "value": 0.87, "unit": "µg/mL"},
      {"measurement": "fold change (FC)", "setting": "Leishmania donovani [16]", "value": 5.5},
      {"measurement": "EC50", "setting": "Leishmania donovani [17]", "value": "> 15", "unit": "µg/mL"},
      {"measurement": "fold change (FC)", "setting": "Leishmania donovani [18]", "value": 9.43},
      {"measurement": "EC50", "setting": "Leishmania donovani [19]", "value": 2.32, "unit": "µg/mL"},
      {"measurement": "EC50", "setting": "Leishmania donovani [20]", "value": 1.9, "unit": "µg/mL"},
      {"measurement": "fold change (FC)", "setting": "Leishmania donovani [21]", "value": 1.88},
      {"measurement": "fold change (FC)", "setting": "Leishmania donovani [22]", "value": 4.52},
      {"measurement": "fold change (FC)", "setting": "Leishmania donovani [23]", "value": 7.63},
      {"measurement": "fold change (FC)", "setting": "Leishmania donovani [24]", "value": 4.06},
      {"measurement": "fold change (FC)", "setting": "Leishmania donovani [25]", "value": 2.86},
      {"measurement": "EC50", "setting": "Leishmania donovani [26]", "value": 0.47, "unit": "µg/mL"},
      {"measurement": "fold change (FC)", "setting": "Leishmania donovani [27]", "value": 1.38},
      {"measurement": "EC50", "setting": "Leishmania donovani [28]", "value": 1.65, "unit": "µg/mL"},
      {"measurement": "fold change (FC)", "setting": "Leishmania donovani [29]", "value": 11.1},
      {"measurement": "fold change (FC)", "setting": "Leishmania donovani [30]", "value": 1.26},
      {"measurement": "fold change (FC)", "setting": "Leishmania donovani [31]", "value": 1.71},
      {"measurement": "EC50", "setting": "Leishmania donovani [32]", "value": 0.76, "unit": "µg/mL"},
      {"measurement": "EC50", "setting": "Leishmania donovani [33]", "value": 1.24, "unit": "µg/mL"},
      {"measurement": "EC50", "setting": "Leishmania donovani [34]", "value": 1.56, "unit": "µg/mL"},
      {"measurement": "EC50", "setting": "Leishmania donovani [35]", "value": 0.83, "unit": "µg/mL"},
      {"measurement": "fold change (FC)", "setting": "Leishmania donovani [36]", "value": 83.33},
      {"measurement": "fold change (FC)", "setting": "Leishmania donovani [37]", "value": 8},
      {"measurement": "EC50", "setting": "Leishmania donovani [38]", "value": 1.07, "unit": "µg/mL"},
      {"measurement": "EC50", "setting": "Leishmania donovani [39]", "value": 1.9, "unit": "µg/mL"},
      {"measurement": "EC50", "setting": "Leishmania donovani [40]", "value": 1.86, "unit": "µg/mL"},
      {"measurement": "EC50", "setting": "Leishmania donovani [41]", "value": 1.99, "unit": "µg/mL"}
    ]}
  ]
}
